Measurements from article PMC10213863 (Cell Reports Medicine, 2023).
Like-named read-outs stand apart in the source and are kept apart here.

Legend:
[1] = system: SLE immune-complex-driven IFN-α response in PBMCs; assay: IFN-α release from PBMCs stimulated with SLE patient sera immune complexes; assay type: cell-based, human
[2] = system: ssRNA driven IFN transcripts in human PBMCs; assay: ISG expression in human PBMCs stimulated with ssRNA; assay type: cell-based; details: HCQ vs MHV370
Outline: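 PBMCs were pre-incubated 30 min with test compound or HCQ, then stimulated with ssRNA at doses from earlier work. RNA was extracted, and ISG transcripts were quantified by qRT-PCR with the 2−ΔΔCt method against 18S rRNA, using biological replicates. Each ISG's induction was normalized to 100% to give a panel signature.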

[3] = system: immune-complex stimulated ISG panel in PBMCs; assay: Five-gene ISG panel in PBMCs stimulated with SLE immune complexes; assay type: cell-based, human; details: HCQ 1 μM
Outline: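 PBMCs were pre-treated 30 min with test compound, HCQ or 0.1% DMSO, then stimulated 20 h with SLE serum pre-complexed with U-937 necrotic extract. RNA was extracted and ISGs quantified by qRT-PCR with the 2−ΔΔCt method against 18S rRNA, using biological replicates. Global ISG induction was derived by normalizing each ISG's relative induction to 100%.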

[4] = system: IFN-α accelerated NZB/W F1 model; details: cited from earlier work
SLE patients [5] = details: cited from earlier work
SLE patients [6] = details: BLISS trial, cited from earlier work

In the case of `CCN(CCO)CCCC(C)Nc1ccnc2cc(Cl)ccc12` (stereo not drawn) [HCQ, hydroxychloroquine, reference compound], the “inhibition of immune-complex-driven IFN-α responses by serum category” value ([1]; HCQ 1 μM (matched steady-state blood exposure of SLE patients), PBMCs) is reported as “strongest inhibition of IFN-α responses elicited by dsDNA immune complexes”, the “fold lower potency than MHV370, immune-complex-induced IFN-α” value ([1]; HCQ vs MHV370) is reported as “approximately 1,000 fold” and the “fold less potent antagonist of ISG expression than MHV370” value [2] is reported as 3,300 fold. The “expression of a five-panel ISG signature” value [3] was “only mildly effective”.
For `N#Cc1ccc(N2C[C@H](N)C[C@H](C(F)(F)F)C2)c2cccnc12` [M5049], the “efficacy in IFN-α accelerated NZB/W F1 model” value [4] is listed as “showed efficacy”.
For “anifrolumab: antibody drug which interferes with type I IFN signaling”, the “herpes virus infections in treated patients” value (SLE patients [5]) is listed as “increased” and the “predefined endpoint in phase 3 studies” value (SLE patients [5]; one of two phase 3 studies) is listed as “failed to reach its predefined endpoint”.
In the case of “belimumab: antibody drug which interferes with B cell expansion”, the “SRI (SLE responder index) response rate above placebo” value (SLE patients [6]; 1 mg/kg) is given as 7% and the “SRI (SLE responder index) response rate above placebo” value (SLE patients [6]; 10 mg/kg) is given as 14%.
